Experimental data taken from ChEMBL document CHEMBL5032510, “Identification of Novel Fused Heteroaromatics-Based MALT1 Inhibitors by High-Throughput Screening to Treat B Cell Lymphoma” (J Med Chem, 2021).
The source made the active and inactive calls. The rule behind the calls is not given here.

Columns and labels:
[1] = target: T1, Mucosa-associated lymphoid tissue lymphoma translocation protein 1 (Homo sapiens, UniProt Q9UDY8); assay: Inhibition of MALT1 (340 to 789 residues) (unknown origin) using Ac-LRSR-AMC as substrate by fluorescence based analysis
T1 sequence (Q9UDY8 whole entry): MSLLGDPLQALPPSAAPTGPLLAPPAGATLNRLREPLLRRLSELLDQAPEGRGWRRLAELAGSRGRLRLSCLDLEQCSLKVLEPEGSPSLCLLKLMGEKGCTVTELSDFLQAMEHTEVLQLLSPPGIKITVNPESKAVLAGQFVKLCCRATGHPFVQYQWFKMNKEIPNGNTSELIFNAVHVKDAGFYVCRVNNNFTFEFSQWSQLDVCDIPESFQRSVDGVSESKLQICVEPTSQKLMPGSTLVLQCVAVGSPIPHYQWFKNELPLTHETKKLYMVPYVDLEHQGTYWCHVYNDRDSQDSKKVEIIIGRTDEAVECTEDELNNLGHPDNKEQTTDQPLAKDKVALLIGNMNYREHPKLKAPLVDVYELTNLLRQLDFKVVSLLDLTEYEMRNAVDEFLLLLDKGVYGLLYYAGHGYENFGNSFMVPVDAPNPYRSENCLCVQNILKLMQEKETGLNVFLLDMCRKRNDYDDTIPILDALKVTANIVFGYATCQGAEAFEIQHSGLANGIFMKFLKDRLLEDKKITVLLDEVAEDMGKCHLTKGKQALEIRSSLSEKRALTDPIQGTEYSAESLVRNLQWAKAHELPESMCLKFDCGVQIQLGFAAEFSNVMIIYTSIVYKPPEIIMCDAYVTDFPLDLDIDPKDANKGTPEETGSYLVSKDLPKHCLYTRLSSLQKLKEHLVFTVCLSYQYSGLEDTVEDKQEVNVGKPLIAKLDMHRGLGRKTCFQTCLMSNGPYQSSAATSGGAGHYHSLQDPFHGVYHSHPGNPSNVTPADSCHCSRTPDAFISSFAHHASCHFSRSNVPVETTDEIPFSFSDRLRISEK
Summary of the method: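 N-terminal His-tagged LZ-MALT1 expressed in E. coli, purified by Ni-NTA then gel filtration. Fluorescence read at 360/465 nm. IC₅₀ came from concentration–response curves; mean of three independent experiments.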

[2] = target: T1, Mucosa-associated lymphoid tissue lymphoma translocation protein 1; assay: Inhibition of full length recombinant wild type MALT1 (unknown origin) using Ac-LVSR-AMC as substrate by HTS assay
[3] = target: T1, Mucosa-associated lymphoid tissue lymphoma translocation protein 1; assay: Inhibition of N-terminal his-tagged GCN4 leucine zipper fused human MALT1 […] expressed in Escherichia coli using Ac-LVSR-AMC as substrate by HTS assay
[4] = Antiproliferative activity against human HBL1 cells assessed as inhibition of cell growth incubated for 72 hrs by Celltiter-Glo luminescent assay; assay type: functional
Summary of the method: (§1)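 Exponentially growing cells were seeded at 1 × 10⁴ per 100 μL. HBL-1 and TMD8 were kept in RPMI with 10% FBS, 2 mM glutamine and 10 mM HEPES; OCI-LY1 in Iscove's medium with 20% FBS; all at 37 °C and 5% CO2. Cells were exposed to DMSO or 2-fold serial dilutions from 100 μM for 72 h, in triplicate on one plate. CellTiter-Glo luminescence was read after 1 h. Growth inhibition was calculated against control, accounting for initial cell number, and GI50 was fitted.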

OCI-Ly1 = assay: Antiproliferative activity against human OCI-Ly1 cells assessed as inhibition of cell growth incubated for 72 hrs by Celltiter-Glo luminescent assay; assay type: functional; summary of the method: as §1
TMD8 = assay: Antiproliferative activity against human TMD8 cells assessed as inhibition of cell growth incubated for 72 hrs by Celltiter-Glo luminescent assay; assay type: functional; summary of the method: as §1
[5] = target: T1, Mucosa-associated lymphoid tissue lymphoma translocation protein 1; assay: Inhibition of MALT1 (329-824 residues) (unknown origin) using PT14 as substrate incubated for 60 mins by fluorescence based assay

| IC50 [1] [µM] | IC50 [2] [µM] | IC50 [3] [µM] | GI50 (OCI-Ly1) [µM] | IC50 [5] [µM] | Compound | GI50 [4] [µM] | GI50 (TMD8) [µM] | Activity (OCI-Ly1) |
| --- | --- | --- | --- | --- | --- | --- | --- | --- |
| 0.01 | – | – | – | – | CC(C)[C@H](NC(=O)c1ccc(Br)cc1)C(=O)N1CCC[C@H]1C(=O)N[C@@H](CCCNC(=N)N)C(=O)CF | – | – | – |
| – | 5.84 | – | – | – | COCCOc1nc(-c2ccc(Cl)c(Cl)c2)n(-c2ccc(NC(=O)CCl)cc2)n1 | – | – | – |
| – | – | 14 | 14.2 | – | COc1cc2c(=O)[nH]c3c(C(=O)Nc4cc(Cl)cc(Cl)c4)sc(=S)n3c2cc1OC | 2.2 | 6.3 | – |
| – | – | 3.3 | 20.2 | – | O=C(Nc1cc(Cl)cc(Cl)c1)c1sc(=S)n2c1[nH]c(=O)c1cc(Br)ccc12 | 18.4 | 3.9 | – |
| – | – | 16.6 | 11.2 | – | Cc1ccc(NC(=O)Nc2ccc3nc(N4CCN(C)CC4)cc(C)c3c2)cc1Cl | 5.56 | 5.56 | – |
| – | – | 8.36 | 22.8 | – | O=C(O)c1cccc(NC(=O)c2sc(=S)n3c2[nH]c(=O)c2ccc(Cl)cc23)c1 | 22.8 | 22.8 | – |
| – | – | 7.16 | – | – | Cc1ccc(NC(=O)c2sc(=S)n3c2[nH]c(=O)c2cc(C)ccc23)c(C)c1 | 20.4 | 15.6 | inactive |
| – | – | 2.2 | 10 | – | O=C(Nc1cc(Cl)cc(Cl)c1)c1sc(=S)n2c1[nH]c(=O)c1ccccc12 | 8 | 3.7 | – |
| – | – | – | – | 0.005 | CO[C@@H](C)c1c(NC(=O)Nc2cnc(C(=O)N3CCCC3)c(Cl)c2)cnc2cc(Cl)nn12 | – | – | – |
| – | – | 3.2 | 13.3 | – | COc1ccc(OC)c(NC(=O)c2sc(=S)n(-c3cccc(C(F)(F)F)c3)c2NC(=O)CCl)c1 | 2.2 | 1.3 | – |
| – | – | 18.5 | 31.3 | – | CCc1ccccc1NC(=O)c1sc(=S)n2c1[nH]c(=O)c1cc(C)ccc12 | 31.3 | 31.3 | – |
| – | – | 5.3 | 13.4 | – | COC(=O)c1ccc2c(=O)[nH]c3c(C(=O)Nc4cc(OC)ccc4OC)sc(=S)n3c2c1 | 6.7 | 7 | – |
| – | – | 5.3 | – | – | O=C(NCc1ccccc1Cl)c1sc(=S)n2c1[nH]c(=O)c1cc(Cl)ccc12 | 25 | 33 | inactive |
| – | – | 4.1 | – | – | O=C(NCc1cccs1)c1sc(=S)n2c1[nH]c(=O)c1cc(Br)ccc12 | 13 | 22 | inactive |
